assay: Toxicity liver stage against HepG2, at 10uM; format: cell-based; parameters: test concentration 10 uM, cell line HepG2-A16-CD81EGFP; conditions: human, HepG2-A16-CD81EGFP cells; read-out: INHIBITION
In short: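 Uninfected HepG2-A16-CD81EGFP cells, 3 × 10^3 per well, 1536-well, plated on prespotted compound at 10 μM final, parasite-free screening media added to match infected plates; puromycin 10 μM positive, DMSO 0.5% negative; run in parallel with 48 h PbLuc assay at 37 °C, 5% CO2; viability by CellTiter-Glo luminescence, normalized to controls.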

Compound	cytotoxicity at 10 µM
c1ccc2nc(NCC3(N4CCOCC4)CCSC3)cnc2c1 (stereo unspecified)	12.7%
COc1nn(C)c2c1CCCN(C(=O)c1ccccc1)C2	-9.76%
O=C1CC(N(C(=O)COc2ccc(F)cc2F)C2CC2)C(=O)N1 (stereo unspecified)	-3.59%
CN(Cc1cc(C2CC2)[nH]n1)C(=O)c1cnn2ccn(C)c12	-3.67%
CC(NC(=O)NCC(C)(C)O)c1ccc(-c2ccncc2)cc1 (stereo unspecified)	7.15%
O=C1CCC2(CCCN(C(=O)c3ccc[nH]3)C2)CN1CCc1c[nH]cn1 (stereo unspecified)	0.0773%
COC(=O)C1CN(Cc2ccccc2C(C)(C)C#N)CCO1 (stereo unspecified)	-1.78%
COCCN(C)CCN1CC2(CCN(C3CCNCC3)CC2)OC1=O	1.64%
COCc1nc(C(=O)NS(=O)(=O)c2ccc(F)cc2F)cs1	-8.51%
N#Cc1ccc(N2CCCN(CC(N)=O)CC2)cc1	3.11%
Cc1ccccc1C1CN(c2cnn(C)c(=O)c2Cl)CCO1 (stereo unspecified)	-19.4%
Cn1c(C(=O)N2CCc3[nH]cnc3C2C(=O)O)ccc1-c1ccccc1 (stereo unspecified)	-0.392%
Cc1noc(C)c1CN1CC2(CCN(C(=O)c3cscn3)CC2)CC1=O	-8.86%
Cc1cc(N(C)Cc2snnc2C)nc(-c2cccnc2)n1	2.43%
CC(NC(=O)Nc1nccs1)c1ccc(S(C)(=O)=O)cc1 (stereo unspecified)	7.04%
CN1CCN(Cc2cn3c(n2)CN(C(=O)c2ccco2)CC3)CC1	-4%
O=C(N1CCOCC1)[C@@]12CCO[C@@H]1CCN(Cc1ccccc1F)C2	2.99%
CCN(CC)C(=O)c1cc(C2CCCN2C)ccn1 (stereo unspecified)	-3.24%
CC(O)CNCc1c[nH]nc1-c1cc2ccccc2o1 (stereo unspecified)	0.788%
Cc1ccc(C)c(NC(=O)c2cc(S(=O)(=O)N3CCSCC3)c[nH]2)c1	-0.185%
Cc1cc(C)nc(NC(C)Cc2cnccn2)n1 (stereo unspecified)	1.54%
Cc1cccc(-n2nc(CC(C)C)nc2[C@H](C)O)c1	5.54%
Cc1nc2sccn2c1CN(CCCN(C)C)Cc1ccccn1	3.38%

Compound	cytotoxicity at 10 µM
CC(C)(C)c1n[nH]c(C2CN(C(=O)CCCn3cccn3)CCO2)n1 (stereo unspecified)	-0.839%
NC(=O)COc1cccc(C(=O)Nc2cnc3n2CCCC3)c1	18.2%
COc1nn(C)c2c1CCCN(C(=O)c1cccc(C)n1)C2	-97.3%
O=C(Nc1nccs1)N1CCCC(N2CCNC2=O)C1 (stereo unspecified)	-20.7%
Cc1ccc(CN2CCO[C@@H]3[C@@H](OCc4cccnc4)CC[C@@H]32)o1	8.37%
CCC(C(=O)NCCc1nc(C)cc(C(F)(F)F)n1)n1cccn1 (stereo unspecified)	-9.77%
CCn1nc(CC(C)C)cc1C(=O)N1CCCC(C#N)C1 (stereo unspecified)	-8.2%
CCNc1ccnc(NC2CCN(CC(N)=O)CC2)n1	-15.7%
COc1ccc(OC)c(NC(=O)c2c(C)cn(C)c2CC(=O)O)c1	-1.52%
COC1(CNC(=O)c2ccsc2)CCSC1 (stereo unspecified)	-3.09%
Cn1cncc1CN1CCc2nc3sccc3c(=O)n2CC1	-3.75%
COC1COC2(CCN(Cc3ccccc3F)CC2)C1 (stereo unspecified)	-5.58%
CN(Cc1ccc(O)cc1)C(=O)NC1CCCN(c2ncccn2)C1 (stereo unspecified)	-9.63%
CN(C)c1ncccc1CNC(=O)NCCN(C)C1CCCC1	-11.9%
Cc1n[nH]c(C)c1CCC(=O)N[C@@H]1CCC[C@@H](Oc2ccccc2)[C@@H]1O	3.01%
CC(=O)N1CCN(C(=O)CN2CCN(c3cccc(C)c3)CC2)CC1	-1.75%
Fc1ccc2c(c1)C(NCc1nnc3n1CCCCC3)CCCO2 (stereo unspecified)	-9.52%
Cc1n[nH]c(C2CN(C(=O)CCc3ccsc3)CCO2)n1 (stereo unspecified)	-5.15%
O=C(Cc1ccc2c(c1)OCO2)N[C@@H]1CCNC[C@H]1O	0.635%
CCCC(=O)N1CCCC(c2ccccn2)C1 (stereo unspecified)	0.0858%
COc1ccccc1N1CCC(CNC(=O)CN2CSCC2=O)C1 (stereo unspecified)	-1.33%
CC(C)COc1cncc(NCCc2nnc3ccccn23)n1	7.55%
Cc1nc(CN2CCc3cnc(C(C)C)nc3C2)oc1C	0.479%

Compound	cytotoxicity at 10 µM
CCNc1nnc(SCc2nnc(C(C)(C)C)o2)s1	-1.79%
Nc1cc(C(=O)NCC2CCN(CCc3ccccc3)C2)ccn1 (stereo unspecified)	-5.47%
CCN(Cc1cnn(C)c1)C(=O)c1ccc(C)c(N2CCNC2=O)c1	-7.08%
Cc1cncc(C(=O)N2CCCC(C(=O)CCc3ccccc3)C2)c1 (stereo unspecified)	-10.1%
COCCN(C)C[C@@H]1CCC[C@@H]2CN(c3cc(OC)ncn3)C[C@@H]21	1.75%
CCn1ncc2c1C(COC)N(C(=O)c1cscn1)CC2 (stereo unspecified)	-98.1%
COc1cccc(Nc2nc(C3CCNCC3)c3ccccn23)c1	-2.67%
CCN(CC)CCn1ccnc1-c1cccc(C#N)c1	-5%
NC(=O)c1cnc(-c2ccccc2)nc1CCNC(=O)CN1CCCC1	-1.25%
Cc1noc(C2CCN(c3oc(C)nc3C#N)CC2)n1	-6.32%
O=C(O)c1ccc(S(=O)(=O)Nc2ccccc2CC(F)(F)F)c(F)c1	6.02%
C1CN(c2nc3c(c(NC4CC4)n2)CN(CC2CCOC2)CC3)CCO1 (stereo unspecified)	-2.22%
Cn1cncc1CN1CCC2(CC1)COCCN(S(C)(=O)=O)C2	4.73%
CN(C)C(=O)N1CCC2(CC1)CCN(Cc1ccccn1)C2=O	2.05%
OCCn1ncc2c1CN(CC1CCOc3ccccc3C1)C2 (stereo unspecified)	-5.35%
Cc1ccc(S(=O)(=O)N2CCN(CCCn3ccnc3)CC2)cc1	-13.5%
CCCN(C(=O)COC)c1nc2c(s1)CCc1c-2cnn1C	5.15%
CCn1cc(CNC(C)c2noc(-c3ccc(Cl)cc3)n2)cn1 (stereo unspecified)	3.63%
O[C@@H]1CN(c2cnc3ccccc3n2)CC[C@H]1c1ccc2c(c1)OCO2	22.4%
Clc1cc(N2CCN(C3CCOCC3)CC2)nc2[nH]ccc12	-3.96%
Cc1cc(C)n(-c2ccc(N3CCCSCC3)nc2)n1	-2.08%
Cc1cc2ccccc2n1CCC(=O)N1CCCC2(CC1)CNC(=O)O2 (stereo unspecified)	3.5%
O=C(COCc1ccccc1)N1CCCC1c1noc(C2CC2)n1 (stereo unspecified)	-1.98%

Compound	cytotoxicity at 10 µM
O=C(NCc1cccnc1)c1nc2c(s1)CCCN2C(=O)C1CC1	-93%
Cc1ccc(CC(NC(=O)Cn2cnnn2)c2ccccn2)cc1 (stereo unspecified)	1.72%
CC(=O)N1CC(=O)N(c2cnn(C)c2)CC12CCN(Cc1ccsc1)C2 (stereo unspecified)	-17.6%
O[C@@H]1C[C@@H](c2nc(Cc3ccccc3)no2)N(Cc2ccc(F)cc2)C1	0.296%
COC(=O)C(C)(C)NC(=O)C1CC(=O)N(C2CC2)C1 (stereo unspecified)	-139%
c1ncc(-c2ccc(C3CNCCO3)nc2)cn1 (stereo unspecified)	-5.33%
O=C(c1cc(F)ccc1F)C1CCN(C(=O)c2ccccn2)CC1	2.6%
CCCN1Cc2ccccc2NC(=O)C12CCNC2 (stereo unspecified)	5.92%
Cc1cnn(CC2CN(C=C3NN=C(c4occc4C)O3)CCO2)c1 (stereo unspecified)	-2.9%
FC1(F)CCNCC12CCN(c1cccnc1)C2 (stereo unspecified)	5.8%
O=C(NCC(c1cccs1)N1CCOCC1)c1ccc(F)cc1Cl (stereo unspecified)	-2.27%
Cc1nn(C)cc1S(=O)(=O)N[C@@H]1CC[C@@H](n2ccnc2C)[C@@H]1O	-3.43%
CC1CCCCN1C(=O)c1ccc2c(c1)OCCCO2 (stereo unspecified)	9.62%
CCN1CCN(C2CCN(Cc3nc4ccccc4o3)CC2)C1=O	5.61%
COCCC1(C(=O)O)CCN(c2cc(C)c3ccccc3n2)CC1	-41.6%
Cc1cncc(C(=O)N2CCCC(O)(CN3CCCC3)C2)c1 (stereo unspecified)	10.1%
COc1cccc(C(C)N2CCN(S(=O)(=O)CCCF)CC2)c1 (stereo unspecified)	2.5%
CCN1CC(C(=O)NCc2ccnc(-n3cccn3)c2)CC1=O (stereo unspecified)	-9.3%
CNS(=O)(=O)CC(=O)N1CC2(CCCC2)c2c(F)cccc21	-1.21%
Cn1c(C2CC2)nc2c1CCN(CCOc1ccccc1C#N)C2	-29.8%
Cc1cc(Br)c(O)c(C(=O)N2CCC(CN3CCCCCC3)CC2)c1	8.29%
CC(c1nc(C2CC2)no1)N1CCN(Cc2ccsc2)CC1 (stereo unspecified)	0.993%
Cc1nn(C)c(N(C)C)c1CNCc1cccc(Br)c1	-7.98%

Compound	cytotoxicity at 10 µM
COc1cc(CNCCC(N)=O)c2c(c1)CC(C)O2 (stereo unspecified)	8.41%
COc1c(NS(=O)(=O)c2ccc(C)c(C)c2)c(C)nn1C	3.73%
Cc1ccccc1N1CC2(CCN(Cc3nccn3C)C2)CC1=O (stereo unspecified)	-81.3%
CC(=O)NCC(=O)N1CCn2cc(CN3CCCCC3)nc2C1	-3.34%
Cc1nn2c(N3CCC(C(N)=O)CC3)cc(-c3ccccc3)nc2c1C	-2.83%
CCN1C[C@H]2C3(CCN(S(=O)(=O)CC)CC3)CC[C@@]2(C(=O)N(C)C)C1	2.84%
CCc1ccsc1C(=O)NCCn1nc2ccccn2c1=O	-12.2%
Cc1nnc2n1CCN(CCS(=O)(=O)c1ccccc1)C2	-9.7%
O=c1[nH]c2cn(-c3cccc(Cl)c3)c(=O)n2n1Cc1cccc(F)c1	11%
CC(C)=CCN1CCN(Cc2nccn2C)[C@H]2CS(=O)(=O)C[C@H]21	-2.76%
COCCc1noc(CN2CCCC2Cn2nc(C)cc2C)n1 (stereo unspecified)	-1.92%
COc1ccccc1OC1(C(=O)O)CCN(c2cnccn2)CC1	-27.5%
Cc1cnn(CCC(=O)NS(=O)(=O)N2CCCc3ccccc32)c1	9.73%
CC(C(=O)N1CCN(Cc2ccc(C#N)cc2)CC1)n1ccnc1 (stereo unspecified)	-9.71%
CC1=C(C#N)C(=O)NC(=O)/C1=C\c1c(C)[nH]n(-c2ccc(C)cc2)c1=O	1.91%
N#Cc1ccc(OCC(=O)N2CCCC(n3cccn3)C2)cc1 (stereo unspecified)	-2.83%
Cc1cc(C)n(C2CN(Cc3ccccn3)C2)n1	-3.67%
COCc1ccc(C(=O)N2CCN(CCS(C)(=O)=O)CC2)cc1	-1.33%
Cc1ccc(C(=O)N2CCC3(CCC(=O)N(CCCO)C3)CC2)c(O)c1	7.4%
